Yeast life ext – compounds extending yeast replicative lifespan, primary screen, S. cerevisiae, OD615; 0.68% of 130,000 active; S. cerevisiae growth with nicotinamide; deaD strain in restrictive glucose medium; AID 775, 2007; inhibition of the nicotinamide effect, % at 10 µM;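 active means inhibition above a set limit, placed 3 SD over the median of all compounds, cut at about 26% in these data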;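 further: 0% = nicotinamide-treated wells and 100% = cells grown without nicotinamide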
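System: DeaD-strain S. cerevisiae / Buffer or medium: CSMM-D, restrictive glucose (dextrose) synthetic minimal medium / Probe or stimulus: nicotinamide, 1.5 mM, co-present with compound / Compound: one concentration, 10 µM, DMSO 0.25% / Incubation: 48 h compound exposure at 30 °C, humidified / Technique: optical density (absorbance) at 615 nm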
BB579 growth dn – growth inhibitors of yeast BB579 in restrictive medium, primary screen, yeast lifespan-shortening project, S. cerevisiae; OD615, 48 h; inhibition, % at 10 µM; 0.51% of 140,000 active; AID 804, 2007;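 active means inhibition above a set limit, 3 SD over the mean compound inhibition, cut at about 44% in these data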
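Material: Saccharomyces cerevisiae DeaD strain BB579, replicative lifespan model yeast; buffer or medium: CSMM-D restrictive synthetic medium containing dextrose (glucose); compound: 10 µM single dose, DMSO 0.25%; timing: 48 h compound exposure at 30 °C after 4 h preincubation; signal: turbidity as optical density at 615 nm; benchmarks: positive control amphotericin B 10 µg/mL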
WT yeast gro inh – growth inhibition of WT strain, primary screen, mitochondrial fusion inhibitor project, WT and mutant strains, chemical genetic. mitochondrial fusion phenotypic screen. 2.1% of 190,000 active. inhibition, % at 10 µM. AID 1362, 2008; in the data active means inhibition above about 58%; tested in S. cerevisiae
Cl transport mod – KCC2 cotransporter modulators, thallium flux, primary screen, cell-based, HEK293 KCC2, FluoZin-2 fluorescence, MLSMR; B-score of Tl+ flux slope (higher = more flux/activation; lower = inhibition) at 10 µM; 2.2% of 190,000 active; KCC2 cells, thallium flux FluoZin-2 fluorescence; Solute carrier family 12 member 5 (Homo sapiens), Q9H2X9;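 active means thallium flux slope and its plate-corrected score both differing from the plate sample mean at a set confidence after two filtering rounds, in either direction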;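 further: slope of fluorescence scaled to starting intensity during 10 to 20 s after thallium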
Target sequence (Q9H2X9 whole entry, looked up): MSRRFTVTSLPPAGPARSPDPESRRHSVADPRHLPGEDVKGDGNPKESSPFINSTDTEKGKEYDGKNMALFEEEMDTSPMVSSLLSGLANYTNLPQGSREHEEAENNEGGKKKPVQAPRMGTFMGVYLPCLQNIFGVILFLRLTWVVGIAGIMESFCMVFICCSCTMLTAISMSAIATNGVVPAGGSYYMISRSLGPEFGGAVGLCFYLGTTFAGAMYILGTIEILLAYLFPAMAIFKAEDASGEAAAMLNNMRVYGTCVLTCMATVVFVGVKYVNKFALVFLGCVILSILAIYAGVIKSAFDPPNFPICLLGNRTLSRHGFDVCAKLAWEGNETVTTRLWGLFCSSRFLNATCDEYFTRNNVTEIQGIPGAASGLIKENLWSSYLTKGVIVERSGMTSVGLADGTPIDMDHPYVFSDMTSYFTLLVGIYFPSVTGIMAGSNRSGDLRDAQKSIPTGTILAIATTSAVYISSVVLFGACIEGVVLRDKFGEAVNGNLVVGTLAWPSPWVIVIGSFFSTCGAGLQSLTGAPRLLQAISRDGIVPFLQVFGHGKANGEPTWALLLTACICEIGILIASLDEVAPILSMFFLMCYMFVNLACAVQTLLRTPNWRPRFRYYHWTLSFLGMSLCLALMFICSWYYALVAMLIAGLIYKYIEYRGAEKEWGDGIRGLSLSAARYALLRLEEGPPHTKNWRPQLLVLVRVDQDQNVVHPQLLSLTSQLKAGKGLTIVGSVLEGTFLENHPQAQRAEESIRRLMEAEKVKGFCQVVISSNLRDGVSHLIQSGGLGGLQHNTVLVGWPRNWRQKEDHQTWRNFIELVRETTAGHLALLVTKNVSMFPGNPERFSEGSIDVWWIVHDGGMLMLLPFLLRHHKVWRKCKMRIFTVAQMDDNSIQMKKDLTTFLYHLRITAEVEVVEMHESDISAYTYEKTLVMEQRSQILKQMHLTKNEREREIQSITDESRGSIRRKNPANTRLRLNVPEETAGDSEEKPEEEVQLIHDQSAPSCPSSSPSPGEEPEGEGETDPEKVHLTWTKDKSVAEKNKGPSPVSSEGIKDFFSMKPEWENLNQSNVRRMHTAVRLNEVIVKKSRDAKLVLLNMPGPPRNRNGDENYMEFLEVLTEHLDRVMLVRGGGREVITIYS
RAM network inh – inhibitors of the yeast RAM network, primary screen, dse1pr::URA3 reporter, 5-FOA selection. S. cerevisiae dse1pr::URA3 reporter, 5-FOA growth OD615, 2 d; analog-sensitive cbk1-as2 kinase mutant strain. inhibition, % at 50 µM. 1.8% of 190,000 active;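 active means inhibition above a set limit, 3 SD over mean compound inhibition, cut at about 8.4% in these data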;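 further: 0% = DMSO-only wells with no growth and 100% = 10 µM 1-NA-PP1 full growth; inhibition rescues growth on 5-FOA so higher OD means more RAM inhibition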
RAM 5-FOA – 5-FOA growth of efflux-deficient control yeast, dose response, counter-screen for RAM network inhibitor project, S. cerevisiae, OD615. max inhibition, %. S. cerevisiae efflux-deficient reporter strain, 5-FOA growth OD615, 2 days. shares compounds with RAM network inh. AID 1305, 2008. 1,200 tested, under 10 active; call rule not given here;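 further: plate controls were vehicle for no effect and reference inhibitor for full effect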
The depositor's hits bear a star. Compounds with a hit are over-represented: about 5.5% of the library has one in this group of screens.

How did COc1ccc(C2c3c(oc4ccc(Cl)cc4c3=O)C(=O)N2CCN2CCOCC2)cc1 (configuration not stated) do in these assays?
Cl transport mod: 2.25

How did Cc1ccc(S(=O)(=O)n2nc(-c3ccc(Cl)cc3)nc2NCc2ccco2)cc1 do in these assays?
Yeast life ext: 1.3; BB579 growth dn: -66.9; WT yeast gro inh: 27.5; Cl transport mod: -0.462; RAM network inh: 15.2*; RAM 5-FOA: 4.5

What do the screens show for `Cc1ccccc1Oc1ccc(-c2nc(N)nc(N)n2)cc1`?
Yeast life ext: -31.4; BB579 growth dn: 1.8; WT yeast gro inh: -11.5; Cl transport mod: -1.34; RAM network inh: 12.3*; RAM 5-FOA: 1.6

Results for C/C(=N\NC(=O)c1nc2ccccn2c1C)c1ccco1 ?
WT yeast gro inh: 8.6; Cl transport mod: 0.209; RAM network inh: 2.1

Results for COC(=O)c1nn(-c2ccccc2)c(Cl)c1/C=N/OCc1ccc(Cl)cc1Cl ?
Yeast life ext: -1.9; BB579 growth dn: 12.9; WT yeast gro inh: -3.3; Cl transport mod: 0.32; RAM network inh: 16.8*; RAM 5-FOA: 4.1

How did C=CCn1c(SCC)nc2sc3c(c2c1=O)CCc1ccccc1-3 do in these assays?
Yeast life ext: 0.4; BB579 growth dn: -22.4; WT yeast gro inh: 34.2; Cl transport mod: 0.771; RAM network inh: 17.8*; RAM 5-FOA: 2.4

Results for CCN=c1scc(-c2cccs2)n1/N=C/c1cc(OC)ccc1O ?
Yeast life ext: -2.2; BB579 growth dn: -43.2; WT yeast gro inh: 47.4; Cl transport mod: -0.796; RAM network inh: 12.2*; RAM 5-FOA: 1.8

What do the screens show for `CC1(C)CC(CCNC(=O)CCl)(c2ccccc2)CCO1` (configuration not stated)?
Cl transport mod: -0.444

What do the screens show for `O=C(NCc1ccccc1)C1=C[C@H](c2ccc(C(F)(F)F)cc2)C[C@H](OCc2ccc(CO)cc2)O1`?
WT yeast gro inh: 33.7; Cl transport mod: -0.204; RAM network inh: 11.5*; RAM 5-FOA: 3.8

What do the screens show for `CC(=O)c1ccc(N=C2SCCCN2C(=O)C2CCCC2)cc1`?
WT yeast gro inh: -3.7; Cl transport mod: -0.022; RAM network inh: 0.4

How did Cn1cccc1/C=N/n1c(-c2ccccc2)n[nH]c1=S do in these assays?
Yeast life ext: -5.9; BB579 growth dn: -2.3; WT yeast gro inh: -8.8; Cl transport mod: 1.72; RAM network inh: 0.2

How did Cn1nc(C(=O)NCCc2ccc(S(N)(=O)=O)cc2)c2ccccc2c1=O do in these assays?
Cl transport mod: 0.8

Results for COc1ccc(-c2nnc(SC(C)C(=O)Nc3cccc(Cl)c3)o2)cc1 (configuration not stated) ?
Yeast life ext: -7.7; BB579 growth dn: -40.9; WT yeast gro inh: 33.0; RAM network inh: 14.6*; RAM 5-FOA: 1.7

How did CC1=C(C(=O)Nc2ccccc2C)C(c2cccs2)NC(=S)N1 (configuration not stated) do in these assays?
Yeast life ext: 6.0; BB579 growth dn: -27.4; WT yeast gro inh: -3.5; Cl transport mod: -0.231; RAM network inh: 4.4

Results for S=C(NCCC(c1ccccc1)c1ccccc1)Nc1ccccc1Cl ?
Yeast life ext: -16.0; BB579 growth dn: 20.9; WT yeast gro inh: 2.5; Cl transport mod: 0.0432; RAM network inh: 15.2*; RAM 5-FOA: 2.9

Results for COc1ccc(C2=Nn3c(nnc3-c3ccccn3)SC2)cc1OC ?
Yeast life ext: -1.2; BB579 growth dn: -13.1; WT yeast gro inh: -2.4; Cl transport mod: -1.44; RAM network inh: -0.7

How did O=C(CSc1nnc(SCc2ccc(Cl)cc2)s1)c1ccc2c(c1)OCO2 do in these assays?
Yeast life ext: 9.3; BB579 growth dn: -53.3; WT yeast gro inh: 18.9; Cl transport mod: -4.09; RAM network inh: 16.3*; RAM 5-FOA: 1.8

What do the screens show for `CCN1CNC(=S)N(C(C)c2ccccc2)C1` (configuration not stated)?
Yeast life ext: -4.1; BB579 growth dn: 1.4; WT yeast gro inh: -7.0; Cl transport mod: 1.13; RAM network inh: 1.3

What do the screens show for `O=C1CCC(/C=C/c2ccccc2)=NN1Cc1ccc(Cl)c(Cl)c1`?
Yeast life ext: -13.2; BB579 growth dn: -28.2; WT yeast gro inh: 37.6; RAM network inh: 13.3*; RAM 5-FOA: 3.9

Results for O=C1Nc2ccccc2/C1=N\N=C\C1=C(N2CCOCC2)C(=C\c2ccccc2)/CC1 ?
Yeast life ext: -8.1; BB579 growth dn: -47.8; WT yeast gro inh: 60.7*; RAM network inh: 12.6*; RAM 5-FOA: 4.9

How did O=C(OCc1ccccc1)c1cccc(-c2nnc(-c3ccccc3)o2)c1 do in these assays?
Yeast life ext: 1.2; BB579 growth dn: -22.3; WT yeast gro inh: 15.3; Cl transport mod: -0.542; RAM network inh: 12.1*; RAM 5-FOA: 1.9

How did CCC(C)NC(=O)C(Sc1ccccc1)c1ccccc1 (configuration not stated) do in these assays?
WT yeast gro inh: -6.4; RAM network inh: 1.8

Results for O=C(Nc1nnc(C2CC2)s1)c1cc(S(=O)(=O)N2CCN(c3ccccc3)CC2)ccc1Cl ?
Yeast life ext: 1.0; BB579 growth dn: -46.8; WT yeast gro inh: -21.3; Cl transport mod: -1.13; RAM network inh: 0.8

Results for COc1ccc(C(=O)/C=C/c2ccc(OC)c(COc3ccccc3F)c2)cc1 ?
Yeast life ext: -1.6; BB579 growth dn: -38.5; WT yeast gro inh: 4.6; Cl transport mod: 1.35; RAM network inh: 18.8*; RAM 5-FOA: 5.2

Results for COc1ccc(NC(=O)N2CCCC(c3nc(-c4ccc(C(C)C)cc4)no3)C2)cc1 (configuration not stated) ?
Yeast life ext: -12.1; BB579 growth dn: -20.9; WT yeast gro inh: 72.2*; Cl transport mod: 0.23; RAM network inh: 11.7*; RAM 5-FOA: 2.1

What do the screens show for `CC(=O)c1ccc(OC(=O)c2ccc(-n3nc(C)cc3C)cc2)cc1`?
WT yeast gro inh: -3.5; Cl transport mod: 0.025; RAM network inh: 0.9

Results for COc1ccccc1/C=C/C(=O)OCC(=O)Nc1ccccc1Sc1ccccc1 ?
Yeast life ext: -1.2; BB579 growth dn: -31.5; WT yeast gro inh: 20.4; Cl transport mod: 0.372; RAM network inh: 15.5*; RAM 5-FOA: 3.4

How did Cn1nc(C(F)(F)F)c(/C=N/OC(=O)c2ccccc2Cl)c1SCc1ccc(Cl)cc1 do in these assays?
Yeast life ext: -5.4; BB579 growth dn: -36.0; WT yeast gro inh: -3.6; Cl transport mod: 0.0303; RAM network inh: 16.4*; RAM 5-FOA: 2.6

Compound activity from PubChem BioAssay.
